In ChEMBL document CHEMBL4480410, “Targeting the MKK7-JNK (Mitogen-Activated Protein Kinase Kinase 7-c-Jun N-Terminal Kinase) Pathway with Covalent Inhibitors” (J Med Chem, 2019):
Calls of active or inactive are those of the source. No cut-off for these calls is given here.

Columns and labels:
[1] = biological target: T1, Dual specificity mitogen-activated protein kinase kinase 7 (Mus musculus) (UniProt Q8CE90); assay: Inhibition of MKK7 in mouse DRG cells assessed as reduction in JNK phosphorylation at 1 uM after 2 hrs by Western blot analysis; type: cell-based
T1 sequence (whole entry): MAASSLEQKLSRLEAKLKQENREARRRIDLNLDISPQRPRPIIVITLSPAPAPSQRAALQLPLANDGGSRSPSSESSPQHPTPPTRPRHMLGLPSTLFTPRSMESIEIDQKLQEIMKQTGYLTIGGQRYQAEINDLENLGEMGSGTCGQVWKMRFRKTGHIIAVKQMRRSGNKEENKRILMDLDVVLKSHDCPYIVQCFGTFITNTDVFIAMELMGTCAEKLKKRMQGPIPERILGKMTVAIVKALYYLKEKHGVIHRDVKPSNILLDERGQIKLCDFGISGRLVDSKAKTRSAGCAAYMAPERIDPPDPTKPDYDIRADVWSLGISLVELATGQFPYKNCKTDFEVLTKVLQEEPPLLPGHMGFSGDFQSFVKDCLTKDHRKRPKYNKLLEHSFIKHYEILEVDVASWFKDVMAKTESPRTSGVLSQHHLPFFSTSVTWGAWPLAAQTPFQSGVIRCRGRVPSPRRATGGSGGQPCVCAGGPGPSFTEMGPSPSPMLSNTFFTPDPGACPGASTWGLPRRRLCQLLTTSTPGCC
Method in brief: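 Dissociated DRG neurons plated on laminin for 3 h, medium replaced, compound added for a further 2 h. Neurons lysed in RIPA buffer with phosphatase inhibitors. Western blots probed for phospho-cJun, cJun, phospho-JNK and JNK.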

[2] = Inhibition of N-terminal His-tagged MKK7 beta1 S273D/T275D double mutant (unknown origin) expressed in insect cells using JNK1 K55M mutant as substrate by ADP-Glo assay; set-up: species or system Homo sapiens
Method in brief: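 ADP-Glo luminescence run per supplier protocol. Kinase: MKK7 beta1 (aa 1-462, TEV-cleavable N-terminal His6 tag, S273D/T275D) expressed in Sf9 insect cells, used at 20 nM. Substrate: JNK1 K55M at 5 µM. Compound dispensed acoustically; read on plate reader.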

[3] = biological target: T2, Tyrosine-protein kinase ITK/TSK (Homo sapiens) (UniProt Q08881); assay: Inhibition of ITK (unknown origin) at 1 uM by proQinase-based assay relative to control
T2 sequence (whole entry): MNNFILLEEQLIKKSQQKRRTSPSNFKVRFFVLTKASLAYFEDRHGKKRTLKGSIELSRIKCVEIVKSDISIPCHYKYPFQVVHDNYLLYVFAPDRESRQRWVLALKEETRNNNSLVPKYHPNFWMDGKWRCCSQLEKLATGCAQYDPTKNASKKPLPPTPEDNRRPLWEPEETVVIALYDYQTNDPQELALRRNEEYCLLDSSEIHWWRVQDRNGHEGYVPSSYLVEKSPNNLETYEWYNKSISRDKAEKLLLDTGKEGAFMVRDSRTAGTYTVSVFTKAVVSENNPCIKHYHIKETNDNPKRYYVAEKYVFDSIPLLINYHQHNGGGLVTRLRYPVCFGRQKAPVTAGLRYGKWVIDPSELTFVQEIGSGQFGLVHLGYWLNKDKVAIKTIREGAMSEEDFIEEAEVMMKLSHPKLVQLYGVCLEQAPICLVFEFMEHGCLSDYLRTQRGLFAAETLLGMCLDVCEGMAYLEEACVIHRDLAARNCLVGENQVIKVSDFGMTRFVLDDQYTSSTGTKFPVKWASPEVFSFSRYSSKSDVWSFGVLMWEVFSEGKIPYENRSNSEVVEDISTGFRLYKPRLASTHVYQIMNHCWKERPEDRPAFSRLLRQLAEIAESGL

[4] = biological target: Serine/threonine-protein kinase mTOR (Homo sapiens) (UniProt P42345); assay: Inhibition of mTOR (unknown origin) at 1 uM by proQinase-based assay relative to control
[5] = Apparent permeability across basolateral to apical side in MDCK2-MDR1 cells at 10 uM after 2 hrs by transwell membrane based assay; type: ADME, cell-based, Canis lupus familiaris; details: dog, MDCK-MDR1
Method in brief: (§1)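 Compound at 10 µM in HBSS added to apical or basolateral side of MDCKII-MDR1 monolayer, 2 h at 37 °C. Both sides quantified by LC-MS/MS; Papp A–B or B–A from receiver concentration and volume, time, membrane area and initial donor concentration.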

[6] = Protein binding in mouse plasma at 5 uM after 6 hrs by LC/MS analysis; type: ADME, cell-free; details: read-out: PPB (converted)
Method in brief: (§2)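 Equilibrium dialysis of plasma with compound at 5 µM, 6 h at 37 °C; final compound concentrations determined by LC/MS to give percent bound.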

[7] = in vitro; details: human, liver microsomes
[8] = Stability in human plasma assessed as compound remaining at 5 uM after 1 hr by LC/MS analysis; type: ADME, cell-free; details: read-out: Stability
Method in brief: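 Compound at 5 µM incubated 1 h at 37 °C in human or mouse plasma; percentage remaining quantified by LC/MS.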

[9] = biological target: Ribosomal protein S6 kinase (Homo sapiens) (UniProt P51812+Q9UBS0+O75676+Q15349+O75582+P23443+Q9UK32+Q15418); assay: Inhibition of SK6 (unknown origin) at 1 uM by proQinase-based assay relative to control; type: protein assay
[10] = Apparent permeability across apical to basolateral side in MDCK2-MDR1 cells at 10 uM after 2 hrs by transwell membrane based assay; type: ADME, cell-based, Canis lupus familiaris; details: dog, MDCK-MDR1; method in brief: as §1
[11] = biological target: T3, Dual specificity mitogen-activated protein kinase kinase 7 (Homo sapiens) (UniProt O14733); assay: Covalent binding affinity to MKK7 (unknown origin) assessed as formation of covalent bond with Cys218 residues by MS/MS analysis
T3 sequence (whole entry): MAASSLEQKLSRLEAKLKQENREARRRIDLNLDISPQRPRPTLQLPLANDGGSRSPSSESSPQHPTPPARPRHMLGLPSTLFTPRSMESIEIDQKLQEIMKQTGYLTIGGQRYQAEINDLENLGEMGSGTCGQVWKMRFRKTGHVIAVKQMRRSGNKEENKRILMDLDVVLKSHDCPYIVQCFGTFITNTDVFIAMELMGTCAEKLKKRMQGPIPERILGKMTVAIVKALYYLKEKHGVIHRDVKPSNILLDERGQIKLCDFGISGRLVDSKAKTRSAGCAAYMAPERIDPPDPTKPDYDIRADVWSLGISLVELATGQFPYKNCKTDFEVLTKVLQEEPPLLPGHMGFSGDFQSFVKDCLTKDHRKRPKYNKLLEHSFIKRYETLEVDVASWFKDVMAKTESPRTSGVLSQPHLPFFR
Method in brief: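 Protein at 1 mg/mL incubated with 2-fold molar excess of compound, 30 min on ice, then denatured and run on 15% SDS gel. Band excised, reduced with 50 mM DTT (1 h, 37 °C), alkylated with 55 mM iodoacetamide (1 h, 20 °C), digested with 0.1 mg/mL trypsin 20 h at 30 °C, acidified with TFA. Analysed by ion-trap MS/MS.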

[12] = Protein binding in human plasma at 5 uM after 6 hrs by LC/MS analysis; type: ADME, cell-free; details: read-out: PPB (converted); method in brief: as §2

inhibition [1]: Active
inhibition [3]: > 50%
inhibition [4]: > 50%
Papp B→A at 2 h, 10 µM [5]: 4 ×10⁻⁶ cm/s
fraction unbound at 6 h, 5 µM [6]: 0.073
microsomal CLint at 1 h, 3 µM [7]: 154 µL/min/mg
remaining at 1 h, 5 µM [8]: > 99%
inhibition [9]: > 50%
Papp A→B at 2 h, 10 µM [10]: 9 ×10⁻⁶ cm/s
Activity [11]: Active
fraction unbound at 6 h, 5 µM [12]: 0.04
SMILES: C=CC(=O)N1CCC[C@@H](n2nc(-c3cn(-c4ccc(C(C)=O)cc4)nn3)c3c(N)ncnc32)C1
IC50 [2]: 10 nM
